We go through 59 molecules from ChEMBL document CHEMBL2040715, “Discovery of a Potent HIV Integrase Inhibitor that Leads to a Prodrug with Significant anti-HIV Activity” (ACS Med Chem Lett, 2011).

By EC50 is commonly meant the concentration at which the effect is half-maximal. Read a high EC50 as a less potent agent. What is called CC50 is the concentration at which the toxic effect on the cells reaches its halfway point. A high value points to lower toxicity to the cells. What is called IC50 is the concentration that gives 50% inhibition.

Tested on in one data set: not listed separately
The data set can be described thus: Therapeutic index, ratio of CC50 for human MAGI cells to EC50 for HIV1. It is filed as cell-based.
Settings: not given
As to `CC(C)OC(=O)/C(O)=C/C(=O)c1cc(Cc2ccc(F)cc2F)cn(Cc2ccccc2F)c1=O`, the “Ratio CC50/EC50” value is recorded as 15000.

For another data set, the system named is Human immunodeficiency virus 1. In words: Antiviral activity against HIV1 infected in MAGI cells by beta-galactosidase reporter gene assay. It is filed as functional, organism-based. The conditions noted are these: Human immunodeficiency virus 1, MAGI. In outline:
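HIV-1 infection of MAGI cells, with raltegravir as the MOI-sensitive positive control validating each run. EC50 and EC90 were determined.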
(A reporter such as luciferase makes a cellular process visible.)
`COc1ccc(Cn2cc(Cc3ccccc3)cc(C(=O)/C=C(\O)C(=O)O)c2=O)cc1`: the response was half-maximal at 1800 nM (EC50).
As for `O=C(O)/C(O)=C/C(=O)c1cc(Cc2ccccc2F)cn(Cc2ccccc2F)c1=O`, a half-maximal effect (EC50) was put at 700 nM.
`Cc1ccc(Cn2cc(Cc3ccccc3F)cc(C(=O)/C=C(\O)C(=O)O)c2=O)cc1` yielded an EC50 of 700 nM.
With `O=C(O)/C(O)=C/C(=O)c1cc(Cc2ccc(F)cc2)cn(Cc2cccc(F)c2)c1=O`, the half-maximal effective concentration (EC50) turned out to be 1000 nM.
On to `Cc1cccc(Cn2cc(Cc3ccc(F)c(Cl)c3)cc(C(=O)/C=C(\O)C(=O)O)c2=O)c1`, for which a half-maximal effect (EC50) was put at 2200 nM.
As for `O=C(O)/C(O)=C/C(=O)c1cc(Cc2cccc(Cl)c2)cn(Cc2ccc(F)c(Cl)c2)c1=O`, a half-maximal effect (EC50) was put at 1200 nM.
Consider `CC(C)OC(=O)/C(O)=C/C(=O)c1cc(Cc2ccc(F)cc2F)cn(Cc2ccccc2F)c1=O`, for which a half-maximal effect (EC50) was put at 9 nM.
`O=C(O)/C(O)=C/C(=O)c1cc(Cc2ccccc2)cn(Cc2cccc(Cl)c2F)c1=O` displayed an EC50 of 700 nM.
For `O=C(O)/C(O)=C/C(=O)c1cc(Cc2cccc(Cl)c2)cn(Cc2ccccc2F)c1=O`, the EC50 was determined as 1900 nM.
For the molecule `O=C(O)/C(O)=C/C(=O)c1cc(Cc2ccc(F)cc2F)cn(Cc2ccc(F)cc2)c1=O`, the 50% effective concentration (EC50) stood at 600 nM.
The molecule `Cc1cc(F)ccc1Cc1cc(C(=O)/C=C(\O)C(=O)O)c(=O)n(Cc2ccc(F)cc2)c1` had a 50% effective concentration (EC50) of 1000 nM.
For the molecule `O=C(O)/C(O)=C/C(=O)c1cc(Cc2ccccc2)cn(Cc2ccccc2F)c1=O`, it took 900 nM to reach a half-maximal effect (EC50).
With `Cc1cccc(Cn2cc(Cc3ccc(F)cc3F)cc(C(=O)/C=C(\O)C(=O)O)c2=O)c1`, the midpoint of the response, the EC50, lay at 700 nM.
The same measure, in the same setting: the result for `O=C(O)/C(O)=C/C(=O)c1cc(Cc2ccc(F)cc2)cn(Cc2c(F)cccc2F)c1=O` reads 1400 nM; that for `O=C(O)/C(O)=C/C(=O)c1cc(Cc2ccccc2)cn(Cc2ccc(F)cc2F)c1=O`, 600 nM; that for `O=C(O)/C(O)=C/C(=O)c1cc(Cc2ccc(F)cc2F)cn(Cc2ccccc2)c1=O`, 800 nM.
On to `O=C(O)/C(O)=C/C(=O)c1cc(Cc2ccc(F)c(Cl)c2)cn(Cc2ccccc2F)c1=O`, for which the EC50 is 2200 nM.
The molecule `CC(C)OC(=O)/C(O)=C/C(=O)c1cc(Cc2ccc(F)cc2F)cn(Cc2ccc(F)cc2F)c1=O` had a 50% effective concentration (EC50) of 46 nM.
The same measure, in the same setting: the result for `Cc1cc(F)ccc1Cc1cc(C(=O)/C=C(\O)C(=O)O)c(=O)n(Cc2ccccc2)c1` reads 1300 nM; that for `O=C(O)/C(O)=C/C(=O)c1cc(Cc2cccc(Cl)c2)cn(Cc2ccc(Cl)cc2)c1=O`, 2500 nM; that for `O=C(O)/C(O)=C/C(=O)c1cc(Cc2ccccc2)cn(Cc2ccccc2)c1=O`, 2100 nM.
Molecule `O=C(O)/C(O)=C/C(=O)c1cc(Cc2ccccc2)cn(Cc2cccc(F)c2)c1=O` showed an EC50 of 2000 nM.
`Cc1ccc(Cn2cc(Cc3ccc(F)c(Cl)c3)cc(C(=O)/C=C(\O)C(=O)O)c2=O)cc1` had an EC50 greater than 5000 nM.
With `O=C(O)/C(O)=C/C(=O)c1cc(Cc2ccccc2)cn(Cc2ccc(F)c(Cl)c2)c1=O`, the half-maximal effective concentration (EC50) came to 800 nM.
In turn, `O=C(O)/C(O)=C/C(=O)c1cc(Cc2ccccc2F)cn(Cc2cccc(F)c2)c1=O` registered a half-maximal effective concentration (EC50) of 1900 nM.
Still for that read-out and setting: the result for `O=C(O)/C(O)=C/C(=O)c1cc(Cc2cccc(C(=O)O)c2)cn(Cc2ccccc2)c1=O` reads greater than 5000 nM.
The molecule `N#Cc1ccc(Cn2cc(Cc3ccccc3F)cc(C(=O)/C=C(\O)C(=O)O)c2=O)cc1` registered an EC50 of 1100 nM.
As for `Cc1ccc(Cn2cc(Cc3cccc(Cl)c3)cc(C(=O)/C=C(\O)C(=O)O)c2=O)cc1`, the concentration for a half-maximal effect (EC50) came out at 2500 nM.
`O=C(O)/C(O)=C/C(=O)c1cc(Cc2ccc(F)c(Cl)c2)cn(Cc2c(F)cccc2F)c1=O` registered a concentration giving a half-maximal response (EC50) of 5100 nM.
Regarding `O=C(O)/C(O)=C/C(=O)c1cc(Cc2cccc(Cl)c2)cn(Cc2cccc(Cl)c2)c1=O`, the EC50 is 1100 nM.
In turn, `O=C(O)/C(O)=C/C(=O)c1cc(Cc2ccc(F)c(Cl)c2)cn(Cc2ccc(F)c(Cl)c2)c1=O` registered an EC50 of 2400 nM.
`O=C(O)/C(O)=C/C(=O)c1cc(Cc2ccc(F)c(Cl)c2)cn(Cc2ccc(F)cc2)c1=O` came in with an EC50 greater than 5000 nM.
Take `O=C(O)/C(O)=C/C(=O)c1cc(Cc2ccccc2Cl)cn(Cc2ccc(F)cc2F)c1=O`: the EC50 turned out to be 800 nM.
In turn, `O=C(O)/C(O)=C/C(=O)c1cc(Cc2ccccc2)cn(Cc2c(F)cccc2F)c1=O` registered an EC50 of 1500 nM.
In turn, `O=C(O)/C(O)=C/C(=O)c1cc(Cc2ccccc2F)cn(Cc2ccc(F)cc2)c1=O` came in with an EC50 of 800 nM.
On the same count and under the same terms, under `O=C(O)/C(O)=C/C(=O)c1cc(Cc2ccccc2F)cn(Cc2ccc(F)cc2F)c1=O` stands 600 nM.
Molecule `O=C(O)/C(O)=C/C(=O)c1cc(Cc2cccc(Cl)c2)cn(Cc2cccc(Cl)c2F)c1=O` registered an EC50 of 1400 nM.
On the same count and under the same terms, under `O=C(O)/C(O)=C/C(=O)c1cc(Cc2ccccc2F)cn(Cc2cccc(F)c2F)c1=O` stands 800 nM; under `O=C(O)/C(O)=C/C(=O)c1cc(Cc2ccc(F)cc2)cn(Cc2cccc(F)c2F)c1=O`, 700 nM; under `O=C(O)/C(O)=C/C(=O)c1cc(Cc2ccccc2F)cn(Cc2cccc(Cl)c2)c1=O`, 700 nM.
Regarding `COc1ccc(Cc2cc(C(=O)/C=C(\O)C(=O)O)c(=O)n(Cc3ccc(OC)cc3)c2)cc1`, the concentration for a half-maximal effect (EC50) was greater than 5000 nM.
Still for that read-out and setting: the result for `Cc1cccc(Cc2cc(C(=O)/C=C(\O)C(=O)O)c(=O)n(Cc3cccc(Cl)c3F)c2)c1` reads 1400 nM; that for `O=C(O)/C(O)=C/C(=O)c1cc(Cc2cccc(Cl)c2)cn(Cc2ccc(F)cc2)c1=O`, 1400 nM; that for `Cc1cc(F)ccc1Cc1cc(C(=O)/C=C(\O)C(=O)O)c(=O)n(Cc2ccccc2F)c1`, 1300 nM.
`O=C(O)/C(O)=C/C(=O)c1cc(Cc2ccc(F)cc2)cn(Cc2cccc(Cl)c2)c1=O` showed a half-maximal effective concentration (EC50) of 1200 nM.
In the case of `O=C(O)/C(O)=C/C(=O)c1cc(Cc2ccc(F)cc2F)cn(Cc2ccc(F)cc2F)c1=O`, the EC50 was 300 nM.
On the same count and under the same terms, the result for `O=C(O)/C(O)=C/C(=O)c1cc(Cc2ccc(F)c(Cl)c2)cn(Cc2ccc(F)cc2F)c1=O` reads 1400 nM.
Molecule `Cc1ccc(Cn2cc(Cc3ccc(F)cc3)cc(C(=O)/C=C(\O)C(=O)O)c2=O)cc1` registered an EC50 of 1600 nM.
Regarding `O=C(O)/C(O)=C/C(=O)c1cc(Cc2cccc(Cl)c2F)cn(Cc2cccc(Cl)c2F)c1=O`, the EC50 was found to be 2400 nM.
Same read-out and setting: under `O=C(O)/C(O)=C/C(=O)c1cc(Cc2ccc(F)cc2)cn(Cc2ccc(F)cc2)c1=O` stands 800 nM; under `O=C(O)/C(O)=C/C(=O)c1cc(Cc2ccccc2)cn(Cc2cccc(F)c2F)c1=O`, 900 nM; under `Cc1cccc(Cn2cc(Cc3ccccc3F)cc(C(=O)/C=C(\O)C(=O)O)c2=O)c1`, 900 nM.
Molecule `O=C(O)/C(O)=C/C(=O)c1cc(Cc2ccccc2)cn(Cc2cc(Cl)ccc2F)c1=O` gave an EC50 of 900 nM.
As to `O=C(O)/C(O)=C/C(=O)c1cc(Cc2ccccc2)cn(Cc2ccc(F)c(Cl)c2F)c1=O`, the EC50 came out at 600 nM.
`O=C(O)/C(O)=C/C(=O)c1cc(Cc2ccc(F)cc2)cn(Cc2ccccc2F)c1=O`: the EC50 was 700 nM.
On the same count and under the same terms, under `O=C(O)/C(O)=C/C(=O)c1cc(Cc2ccccc2)cn(Cc2ccc(F)cc2)c1=O` stands 1000 nM.
On the same count and under the same terms, the result for `O=C(O)/C(O)=C/C(=O)c1cc(Cc2cccc(Cl)c2F)cn(Cc2cccc(Cl)c2)c1=O` reads 1500 nM.

Another data set concerns Human immunodeficiency virus 1. In words: Antiviral activity against HIV1 infected in human MT4 cells. The conditions noted are these: Human immunodeficiency virus 1, MT4.
`O=C(O)C(=O)CC(=O)c1cccn1Cc1ccc(F)cc1` gave a 50% effective concentration (EC50) of 1000 nM.

Tested on in a further data set: not listed separately
In words: Cytotoxicity against human MAGI cells by MTS assay. It is filed as cell-based.
Settings: not given
With `CC(C)OC(=O)/C(O)=C/C(=O)c1cc(Cc2ccc(F)cc2F)cn(Cc2ccccc2F)c1=O`, the CC50 stood at 135000 nM and the CC90 was greater than 200000 nM.

Tested on in another data set: not listed separately
In words: Cytotoxicity against PBMC. It is filed as cell-based. The conditions noted are these: human.
In turn, `O=C(/C=C(\O)c1nc[nH]n1)c1ccc(Cc2ccc(F)cc2)o1` [S-1360] gave a CC50 of 110000 nM.

The target of another data set is Human immunodeficiency virus type 1 integrase (Human immunodeficiency virus 1, UniProt Q7ZJM1). The data set can be described thus: Inhibition of HIV1 integrase-mediated strand transfer.
Human immunodeficiency virus type 1 integrase, sequence (Q7ZJM1 whole entry): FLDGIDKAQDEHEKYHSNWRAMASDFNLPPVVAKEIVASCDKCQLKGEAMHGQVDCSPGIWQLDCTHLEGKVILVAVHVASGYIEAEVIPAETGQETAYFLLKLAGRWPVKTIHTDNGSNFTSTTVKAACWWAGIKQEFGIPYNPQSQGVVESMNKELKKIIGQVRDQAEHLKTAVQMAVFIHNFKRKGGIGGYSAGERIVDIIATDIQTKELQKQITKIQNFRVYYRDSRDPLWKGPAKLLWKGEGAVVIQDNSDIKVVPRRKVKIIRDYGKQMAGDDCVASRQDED
Settings: not given
The molecule `CC(C)OC(=O)/C(O)=C/C(=O)c1cc(Cc2ccc(F)cc2F)cn(Cc2ccccc2F)c1=O` registered a concentration for half-maximal inhibition (IC50) greater than 475 nM.
Turning to `O=C(O)/C(O)=C/C(=O)c1cc(Cc2ccccc2)cn(Cc2ccccc2)c1=O`, the half-maximal inhibitory concentration (IC50) worked out at 70 nM.
